Measurements reported in ChEMBL document CHEMBL1153264, “(1,2,3-Triazol-4-yl)benzenamines: synthesis and activity against VEGF receptors 1 and 2” (Bioorg Med Chem Lett, 2009).

What was measured:
[1] = target: Aurora kinase B (Homo sapiens) (UniProt Q96GD4); experiment: Inhibition of Aurora B at 10 uM
[2] = target: Cyclin-dependent kinase 2 (Homo sapiens) (UniProt P24941); experiment: Inhibition of Cdk2 at 10 uM
[3] = target: Serine/threonine-protein kinase PLK1 (Homo sapiens) (UniProt P53350); experiment: Inhibition of Plk1 at 10 uM
[4] = Inhibition of Bcr-Abl T315 mutant at 10 uM
[5] = target: Proto-oncogene tyrosine-protein kinase Src (Homo sapiens) (UniProt P12931); experiment: Inhibition of Src at 10 uM
[6] = target: Vascular endothelial growth factor receptor 1 (Homo sapiens, UniProt P17948); experiment: Inhibition of VEGFR1 by HTRF assay
[7] = target: Hepatocyte growth factor receptor (Homo sapiens) (UniProt P08581); experiment: Inhibition of c-Met at 10 uM
[8] = target: Macrophage-stimulating protein receptor (Homo sapiens) (UniProt Q04912); experiment: Inhibition of Ron at 10 uM
[9] = target: Insulin receptor (Homo sapiens) (UniProt P06213); experiment: Inhibition of IR at 10 uM
[10] = target: Cyclin-dependent kinase 1 (Homo sapiens) (UniProt P06493); experiment: Inhibition of Cdk1 at 10 uM
[11] = target: T1, Vascular endothelial growth factor receptor 2 (Homo sapiens, UniProt P35968); experiment: Inhibition of VEGF-induced phosphorylation of VEGFR2 by cell-based ELISA
[12] = target: Glycogen synthase kinase-3 beta (Homo sapiens) (UniProt P49841); experiment: Inhibition of GSK3-beta at 10 uM
[13] = target: Epidermal growth factor receptor (Homo sapiens) (UniProt P00533); experiment: Inhibition of EGFR at 10 uM
[14] = Inhibition of PKA at 10 uM
[15] = target: T2, Aurora kinase A (Homo sapiens) (UniProt O14965); experiment: Inhibition of Aurora A at 10 uM
T2 sequence (whole entry): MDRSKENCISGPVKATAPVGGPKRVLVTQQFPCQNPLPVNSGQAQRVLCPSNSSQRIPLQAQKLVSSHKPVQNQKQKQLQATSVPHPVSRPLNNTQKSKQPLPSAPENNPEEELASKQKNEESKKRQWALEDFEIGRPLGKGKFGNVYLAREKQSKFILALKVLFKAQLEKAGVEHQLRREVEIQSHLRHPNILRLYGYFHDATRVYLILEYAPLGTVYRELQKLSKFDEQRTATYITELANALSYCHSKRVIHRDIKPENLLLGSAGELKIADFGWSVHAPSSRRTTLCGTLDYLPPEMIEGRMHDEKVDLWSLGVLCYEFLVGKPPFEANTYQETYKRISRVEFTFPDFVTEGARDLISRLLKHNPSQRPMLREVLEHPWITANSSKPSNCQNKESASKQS

[16] = target: Fibroblast growth factor receptor 1 (Homo sapiens) (UniProt P11362); experiment: Inhibition of FGFR1 at 10 uM
[17] = target: Receptor-type tyrosine-protein kinase FLT3 (Homo sapiens) (UniProt P36888); experiment: Inhibition of Flt3 at 10 uM
[18] = target: Receptor tyrosine-protein kinase erbB-2 (Homo sapiens) (UniProt P04626); experiment: Inhibition of ErbB2 at 10 uM
[19] = target: Bcr/Abl fusion protein (Homo sapiens) (UniProt P00519+P11274); experiment: Inhibition of Bcr-Abl at 10 uM; format: protein assay
[20] = target: T1, Vascular endothelial growth factor receptor 2; experiment: Inhibition of VEGFR2 by HTRF assay in presence of 2 uM ATP
Procedure, shortened: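 HTRF kinase assay with KDR enzyme (3–4 ng) and biotinylated pGAT substrate. ATP added to start, 45 min at RT. Stopped with EDTA/KF buffer plus Eu-cryptate anti-phosphotyrosine antibody, 2 h RT, then HTRF read. IC50 from 10-point log concentration curves, mean of at least two duplicate runs.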

[21] = target: Insulin-like growth factor 1 receptor (Homo sapiens) (UniProt P08069); experiment: Inhibition of IGF1R at 10 uM
[22] = target: T1, Vascular endothelial growth factor receptor 2; experiment: Binding affinity to VEGFR2 at IC50 in presence of ATP
Procedure, shortened: (§1)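 ATP competition assay with VEGFR-2. Five concentrations of ³²P ATP across 0-100 µM, each incubated with enzyme for 45 min at RT. Inhibitor was absent or present at two fixed levels.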

[23] = target: T1, Vascular endothelial growth factor receptor 2; experiment: Binding affinity to VEGFR2 at IC90 in presence of ATP; procedure, shortened: as §1

Chain of Vascular endothelial growth factor receptor 1 (P17948 whole entry): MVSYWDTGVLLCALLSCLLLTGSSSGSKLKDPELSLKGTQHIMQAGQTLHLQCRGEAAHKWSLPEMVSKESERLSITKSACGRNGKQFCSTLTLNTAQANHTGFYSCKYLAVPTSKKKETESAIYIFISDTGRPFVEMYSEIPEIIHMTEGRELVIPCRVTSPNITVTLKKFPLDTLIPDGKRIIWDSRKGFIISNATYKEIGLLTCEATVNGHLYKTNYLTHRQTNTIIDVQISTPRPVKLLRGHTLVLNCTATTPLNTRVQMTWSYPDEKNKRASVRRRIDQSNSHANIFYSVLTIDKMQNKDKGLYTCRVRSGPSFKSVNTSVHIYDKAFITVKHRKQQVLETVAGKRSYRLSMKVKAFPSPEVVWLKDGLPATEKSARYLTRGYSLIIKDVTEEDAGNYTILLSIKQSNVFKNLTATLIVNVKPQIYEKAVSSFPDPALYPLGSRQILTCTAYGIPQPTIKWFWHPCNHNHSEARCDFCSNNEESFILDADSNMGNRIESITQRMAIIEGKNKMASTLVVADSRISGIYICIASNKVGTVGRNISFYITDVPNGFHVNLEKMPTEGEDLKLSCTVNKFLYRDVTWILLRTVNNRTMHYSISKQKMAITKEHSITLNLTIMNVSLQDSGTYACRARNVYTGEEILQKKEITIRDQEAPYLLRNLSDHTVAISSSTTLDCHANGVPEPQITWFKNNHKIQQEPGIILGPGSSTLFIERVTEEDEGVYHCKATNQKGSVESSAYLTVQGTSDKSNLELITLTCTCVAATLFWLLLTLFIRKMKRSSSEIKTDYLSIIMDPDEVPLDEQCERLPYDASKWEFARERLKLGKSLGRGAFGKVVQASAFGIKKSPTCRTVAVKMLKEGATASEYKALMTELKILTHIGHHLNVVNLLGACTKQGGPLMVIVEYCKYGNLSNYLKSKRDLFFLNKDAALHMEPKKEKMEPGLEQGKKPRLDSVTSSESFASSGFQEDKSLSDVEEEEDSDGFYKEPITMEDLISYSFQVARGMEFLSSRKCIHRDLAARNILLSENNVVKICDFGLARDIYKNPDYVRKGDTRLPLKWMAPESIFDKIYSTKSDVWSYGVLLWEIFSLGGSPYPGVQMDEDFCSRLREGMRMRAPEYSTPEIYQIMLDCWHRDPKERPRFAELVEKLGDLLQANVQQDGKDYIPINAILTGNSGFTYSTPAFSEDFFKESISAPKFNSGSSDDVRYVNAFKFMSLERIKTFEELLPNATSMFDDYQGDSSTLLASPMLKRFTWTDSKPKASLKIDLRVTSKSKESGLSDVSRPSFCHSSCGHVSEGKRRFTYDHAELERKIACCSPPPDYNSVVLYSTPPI
Chain of Aurora kinase B (Homo sapiens) (Q96GD4 whole entry): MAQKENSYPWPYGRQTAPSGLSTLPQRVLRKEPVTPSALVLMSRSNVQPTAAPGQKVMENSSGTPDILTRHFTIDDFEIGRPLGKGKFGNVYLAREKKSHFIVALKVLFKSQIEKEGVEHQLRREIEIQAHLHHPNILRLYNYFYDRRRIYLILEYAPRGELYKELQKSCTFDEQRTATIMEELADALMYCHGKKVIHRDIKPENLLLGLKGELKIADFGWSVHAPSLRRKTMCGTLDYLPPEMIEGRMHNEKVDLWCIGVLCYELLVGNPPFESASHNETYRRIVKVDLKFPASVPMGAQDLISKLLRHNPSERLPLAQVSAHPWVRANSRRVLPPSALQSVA
Chain of Hepatocyte growth factor receptor (Homo sapiens) (P08581 whole entry): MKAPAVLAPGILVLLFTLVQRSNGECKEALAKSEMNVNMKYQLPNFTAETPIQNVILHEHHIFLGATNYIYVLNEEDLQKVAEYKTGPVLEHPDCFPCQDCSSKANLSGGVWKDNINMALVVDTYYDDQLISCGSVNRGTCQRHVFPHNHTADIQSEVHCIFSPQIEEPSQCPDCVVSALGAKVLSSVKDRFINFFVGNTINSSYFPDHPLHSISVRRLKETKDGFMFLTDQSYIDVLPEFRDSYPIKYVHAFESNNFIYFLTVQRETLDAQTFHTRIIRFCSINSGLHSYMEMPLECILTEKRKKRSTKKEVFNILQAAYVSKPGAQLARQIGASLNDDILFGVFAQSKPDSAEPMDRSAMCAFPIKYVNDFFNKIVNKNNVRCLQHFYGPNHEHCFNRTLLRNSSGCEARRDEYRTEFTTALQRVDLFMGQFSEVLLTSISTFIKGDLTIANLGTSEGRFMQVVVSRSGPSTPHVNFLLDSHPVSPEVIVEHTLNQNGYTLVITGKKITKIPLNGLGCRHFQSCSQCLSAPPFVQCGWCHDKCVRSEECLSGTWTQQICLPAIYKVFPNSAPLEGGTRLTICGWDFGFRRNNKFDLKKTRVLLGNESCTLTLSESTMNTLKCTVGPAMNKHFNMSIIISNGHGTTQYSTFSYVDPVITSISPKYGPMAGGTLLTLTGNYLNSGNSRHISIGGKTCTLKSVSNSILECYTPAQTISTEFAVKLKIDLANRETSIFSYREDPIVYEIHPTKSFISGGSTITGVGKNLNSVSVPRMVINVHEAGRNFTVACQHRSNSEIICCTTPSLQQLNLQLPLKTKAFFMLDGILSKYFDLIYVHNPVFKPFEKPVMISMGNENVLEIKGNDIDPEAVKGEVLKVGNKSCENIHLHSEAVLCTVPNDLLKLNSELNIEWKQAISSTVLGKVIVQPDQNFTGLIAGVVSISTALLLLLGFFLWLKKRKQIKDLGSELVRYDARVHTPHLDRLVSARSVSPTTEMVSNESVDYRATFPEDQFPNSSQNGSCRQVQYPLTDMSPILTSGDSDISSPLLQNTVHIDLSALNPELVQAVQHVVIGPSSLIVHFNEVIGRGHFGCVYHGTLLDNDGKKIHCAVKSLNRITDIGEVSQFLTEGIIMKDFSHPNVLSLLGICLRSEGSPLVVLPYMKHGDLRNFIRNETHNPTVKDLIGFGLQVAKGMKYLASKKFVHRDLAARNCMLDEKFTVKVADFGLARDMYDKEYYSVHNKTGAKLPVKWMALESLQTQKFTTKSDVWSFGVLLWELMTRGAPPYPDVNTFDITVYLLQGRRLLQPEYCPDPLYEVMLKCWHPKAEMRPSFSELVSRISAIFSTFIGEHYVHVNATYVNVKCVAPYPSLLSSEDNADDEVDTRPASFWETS
T1 sequence (P35968 whole entry): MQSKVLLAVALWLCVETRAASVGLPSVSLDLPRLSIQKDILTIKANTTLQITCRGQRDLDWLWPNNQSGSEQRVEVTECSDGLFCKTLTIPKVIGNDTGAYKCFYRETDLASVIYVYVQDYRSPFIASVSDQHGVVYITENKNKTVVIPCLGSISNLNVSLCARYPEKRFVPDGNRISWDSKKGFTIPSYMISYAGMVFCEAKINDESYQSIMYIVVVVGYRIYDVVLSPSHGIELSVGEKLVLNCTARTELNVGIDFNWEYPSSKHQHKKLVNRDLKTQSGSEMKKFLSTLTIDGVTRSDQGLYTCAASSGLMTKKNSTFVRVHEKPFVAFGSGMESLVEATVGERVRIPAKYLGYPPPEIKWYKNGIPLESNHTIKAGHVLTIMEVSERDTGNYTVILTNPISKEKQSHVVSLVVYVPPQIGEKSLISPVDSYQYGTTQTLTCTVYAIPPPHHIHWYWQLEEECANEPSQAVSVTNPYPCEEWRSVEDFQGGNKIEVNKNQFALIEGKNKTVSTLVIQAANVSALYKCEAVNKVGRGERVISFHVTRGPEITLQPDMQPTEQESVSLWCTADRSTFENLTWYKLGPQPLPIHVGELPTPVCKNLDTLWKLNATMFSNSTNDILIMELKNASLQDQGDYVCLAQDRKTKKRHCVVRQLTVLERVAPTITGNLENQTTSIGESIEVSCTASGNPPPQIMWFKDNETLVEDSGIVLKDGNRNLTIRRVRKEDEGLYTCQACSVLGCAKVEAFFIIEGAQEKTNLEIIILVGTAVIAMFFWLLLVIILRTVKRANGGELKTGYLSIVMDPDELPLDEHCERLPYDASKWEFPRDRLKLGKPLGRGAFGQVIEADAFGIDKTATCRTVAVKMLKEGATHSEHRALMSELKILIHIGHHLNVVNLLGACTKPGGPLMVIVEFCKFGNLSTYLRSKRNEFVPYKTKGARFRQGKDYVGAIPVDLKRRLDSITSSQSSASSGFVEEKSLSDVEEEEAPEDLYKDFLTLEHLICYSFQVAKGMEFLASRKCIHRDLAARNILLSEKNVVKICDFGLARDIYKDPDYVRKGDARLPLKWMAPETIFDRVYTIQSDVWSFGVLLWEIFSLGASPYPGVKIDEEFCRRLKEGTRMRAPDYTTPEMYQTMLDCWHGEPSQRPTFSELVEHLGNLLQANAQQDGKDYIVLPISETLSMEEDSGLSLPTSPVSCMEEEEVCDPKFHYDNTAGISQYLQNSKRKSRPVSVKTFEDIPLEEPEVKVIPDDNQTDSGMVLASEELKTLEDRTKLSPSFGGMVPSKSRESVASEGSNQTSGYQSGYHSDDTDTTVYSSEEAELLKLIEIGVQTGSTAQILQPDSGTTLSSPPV
Chain of Proto-oncogene tyrosine-protein kinase Src (Homo sapiens) (P12931 2-536 limits assumed): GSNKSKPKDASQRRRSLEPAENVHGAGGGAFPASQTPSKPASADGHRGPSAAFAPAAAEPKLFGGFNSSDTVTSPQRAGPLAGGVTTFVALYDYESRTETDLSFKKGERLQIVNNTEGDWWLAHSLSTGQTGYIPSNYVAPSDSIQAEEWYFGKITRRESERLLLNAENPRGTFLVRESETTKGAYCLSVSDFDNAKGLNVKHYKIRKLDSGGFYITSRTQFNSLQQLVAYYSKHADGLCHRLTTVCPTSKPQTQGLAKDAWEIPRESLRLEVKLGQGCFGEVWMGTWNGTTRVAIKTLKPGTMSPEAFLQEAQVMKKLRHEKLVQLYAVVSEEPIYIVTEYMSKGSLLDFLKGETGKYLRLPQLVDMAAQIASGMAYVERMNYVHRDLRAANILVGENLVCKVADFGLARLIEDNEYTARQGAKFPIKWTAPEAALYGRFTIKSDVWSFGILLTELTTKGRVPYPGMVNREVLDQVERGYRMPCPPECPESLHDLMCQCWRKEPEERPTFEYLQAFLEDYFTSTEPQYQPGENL

SMILES | inhibition [1] | inhibition [2] | inhibition [3] | inhibition [4] | inhibition [5] | IC50 [6] | inhibition [7] | inhibition [8] | inhibition [9] | inhibition [10] | IC50 [11] | inhibition [12] | inhibition [13] | inhibition [14] | inhibition [15] | inhibition [16] | inhibition [17] | inhibition [18] | inhibition [19] | IC50 [20] | other results
FC(F)(F)c1ccc(-n2cc(-c3ccccc3NCc3ccncc3)nn2)cc1Cl | < 30% | < 30% | < 30% | < 30% | < 30% | 1130 nM | < 30% | < 30% | < 30% | < 30% | 2920 nM | < 30% | < 30% | < 30% | < 30% | < 30% | < 30% | < 30% | < 30% | 930 nM | inhibition [21]: < 30%
FC(F)(F)c1cccc(-n2cc(-c3ccccc3NCc3ccc4c(c3)OCO4)nn2)c1 | < 30% | < 30% | < 30% | < 30% | < 30% | > 10000 nM | < 30% | < 30% | < 30% | < 30% | > 10000 nM | < 30% | < 30% | < 30% | < 30% | < 30% | < 30% | < 30% | < 30% | > 10000 nM | inhibition [21]: < 30%
Clc1cccc(-n2cc(-c3ccccc3NCc3cccnc3)nn2)c1 | < 30% | < 30% | < 30% | < 30% | < 30% | > 10000 nM | < 30% | < 30% | < 30% | < 30% | > 10000 nM | < 30% | < 30% | < 30% | < 30% | < 30% | < 30% | < 30% | < 30% | 4230 nM | inhibition [21]: < 30%
Clc1ccc(-n2cc(-c3ccccc3NCc3ccncc3)nn2)cc1Cl | < 30% | < 30% | < 30% | < 30% | < 30% | 650 nM | < 30% | < 30% | < 30% | < 30% | 1470 nM | < 30% | < 30% | < 30% | < 30% | < 30% | < 30% | < 30% | < 30% | 630 nM | inhibition [21]: < 30%
FC(F)(F)c1ccc(-n2cc(-c3ccccc3NCc3ccncc3)nn2)cc1 | < 30% | < 30% | < 30% | < 30% | < 30% | 660 nM | < 30% | < 30% | < 30% | < 30% | 1920 nM | < 30% | < 30% | < 30% | < 30% | < 30% | < 30% | < 30% | < 30% | 590 nM | inhibition [21]: < 30%
FC(F)(F)c1cccc(-n2cc(-c3ccccc3NCc3ccccn3)nn2)c1 | < 30% | < 30% | < 30% | < 30% | < 30% | > 10000 nM | < 30% | < 30% | < 30% | < 30% | > 10000 nM | < 30% | < 30% | < 30% | < 30% | < 30% | < 30% | < 30% | < 30% | > 10000 nM | inhibition [21]: < 30%

Compounds with a lower IC50 [6], results first:

inhibition [1] | inhibition [2] | inhibition [3] | inhibition [4] | inhibition [5] | IC50 [6] | inhibition [7] | inhibition [8] | inhibition [9] | inhibition [10] | IC50 [11] | inhibition [12] | inhibition [13] | inhibition [14] | inhibition [15] | inhibition [16] | inhibition [17] | inhibition [18] | inhibition [19] | IC50 [20] | SMILES | other results
< 30% | < 30% | < 30% | < 30% | < 30% | 130 nM | < 30% | < 30% | < 30% | < 30% | 270 nM | < 30% | < 30% | < 30% | < 30% | < 30% | < 30% | < 30% | < 30% | 390 nM | Clc1ccc(-n2cc(-c3ccccc3NCc3ccncc3)nn2)cc1 | inhibition [21]: < 30%
< 30% | < 30% | < 30% | < 30% | < 30% | 130 nM | < 30% | < 30% | < 30% | < 30% | 160 nM | < 30% | < 30% | < 30% | < 30% | < 30% | < 30% | < 30% | < 30% | 87 nM | Clc1cccc(-n2cc(-c3ccccc3NCc3ccncc3)nn2)c1 | Ki [22]: 120 nM; Ki [23]: 110 nM; inhibition [21]: < 30%
< 30% | < 30% | < 30% | < 30% | < 30% | 250 nM | < 30% | < 30% | < 30% | < 30% | 330 nM | < 30% | < 30% | < 30% | < 30% | < 30% | < 30% | < 30% | < 30% | 270 nM | CC(C)(C)c1cccc(-n2cc(-c3ccccc3NCc3ccncc3)nn2)c1 | inhibition [21]: < 30%
< 30% | < 30% | < 30% | < 30% | < 30% | 510 nM | < 30% | < 30% | < 30% | < 30% | 780 nM | < 30% | < 30% | < 30% | < 30% | < 30% | < 30% | < 30% | < 30% | 440 nM | FC(F)(F)c1cc(-n2cc(-c3ccccc3NCc3ccncc3)nn2)ccc1Cl | inhibition [21]: < 30%
< 30% | < 30% | < 30% | < 30% | < 30% | 530 nM | < 30% | < 30% | < 30% | < 30% | 1630 nM | < 30% | < 30% | < 30% | < 30% | < 30% | < 30% | < 30% | < 30% | 610 nM | CC(C)(C)c1ccc(-n2cc(-c3ccccc3NCc3ccncc3)nn2)cc1 | inhibition [21]: < 30%
< 30% | < 30% | < 30% | < 30% | < 30% | 170 nM | < 30% | < 30% | < 30% | < 30% | 270 nM | < 30% | < 30% | < 30% | < 30% | < 30% | < 30% | < 30% | < 30% | 190 nM | Clc1cccc(-n2cc(-c3ccccc3NCc3ccnc4ccccc34)nn2)c1 | inhibition [21]: < 30%
